Here are results for 27 compounds from ChEMBL document CHEMBL1143061, “Synthesis and antifungal activities of 5-(3,4,5-trimethoxyphenyl)-2-sulfonyl-1,3,4-thiadiazole and 5-(3,4,5-trimethoxyphenyl)-2-sulfonyl-1,3,4-oxadiazole derivatives” (Bioorg Med Chem, 2007).

For experiment [1], the system named is Botrytis cinerea. In words: Antifungal activity against Botrytis cinerea at 50 ug/mL. It counts as functional.
The test system of experiment [2] is Fusarium graminearum. In words: Antifungal activity against Gibberella zeae at 50 ug/mL. It counts as functional.
The subject of experiment [3] is Sclerotinia sclerotiorum. In words: Antifungal activity against Sclerotinia sclerotiorum at 50 ug/mL. It counts as functional.
A further experiment relates to Fusarium oxysporum. Kind of experiment: Growth inhibition of Fusarium oxysporum. Format: functional, organism-based. In short, it runs like this:
(§1)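 In vitro inhibition of mycelial growth, with hymexazol as the reference fungicide. The EC50, the concentration that inhibits growth by 50%, was read from a dose–response curve. Results come from three separate experiments, each run in triplicate.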

A further experiment relates to Rhizoctonia solani. In words: Growth inhibition of Rhizoctonia solani. Format: functional, organism-based. The essentials: as §1
Experiment [4] deals with Colletotrichum gloeosporioides. In words: Growth inhibition of Colletotrichum gloeosporioides. It counts as functional, organism-based.
Experiment [5] concerns Botrytis cinerea. In words: Antifungal activity against Botrytis cinerea. It counts as functional, organism-based.
The test system of experiment [6] is Sclerotinia sclerotiorum. Kind of experiment: Antifungal activity against Sclerotinia sclerotiorum. Format: functional, organism-based.
The subject of the next experiment is Cytospora. In words: Growth inhibition of Cytospora mandshurica. Format: functional.
A further experiment has as its system Pyricularia oryzae. In words: Growth inhibition of Pyricularia oryzae. It counts as functional, organism-based.
Experiment [7] has as its system Fusarium graminearum. Kind of experiment: Antifungal activity against Gibberella zeae. Format: functional, organism-based. In short, it runs like this: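 In vitro inhibition of fungal mycelial growth. EC50 read from the dose–response curve. Three separate experiments, each in triplicate. Hymexazol was the standard reference.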
A further experiment relates to Pyricularia grisea. Kind of experiment: Growth inhibition of Pyricularia grisea. Format: functional, organism-based.
For a further experiment, the system named is Phytophthora infestans. In words: Growth inhibition of Phytophthora infestans. Format: functional, organism-based.

In brackets after ≈: the same amount, converted by molar mass.

`C=CCS(=O)(=O)c1nnc(-c2cc(OC)c(OC)c(OC)c2)s1`: the inhibition at 50 µg/mL in the experiment on Botrytis cinerea [1] was determined as 47.3%; in the experiment on Fusarium graminearum [2], 14%; with Sclerotinia sclerotiorum [3] it was 40.5%.

With `COc1cccc(CS(=O)(=O)c2nnc(-c3cc(OC)c(OC)c(OC)c3)s2)c1`, the inhibition at 50 µg/mL in the experiment with Botrytis cinerea [1] was found to be 53.4%; in the experiment with Fusarium graminearum [2], 43.2%; in the experiment with Sclerotinia sclerotiorum [3] it was 74.5%.

With `CCCS(=O)(=O)c1nnc(-c2cc(OC)c(OC)c(OC)c2)o1`, the inhibition at 50 µg/mL in the experiment on Botrytis cinerea [1] turned out to be 59.4%; in the experiment on Fusarium graminearum [2], 59%; in the experiment on Sclerotinia sclerotiorum [3] it was 64%.

On to `CCOC(=O)CS(=O)(=O)c1nnc(-c2cc(OC)c(OC)c(OC)c2)o1`, for which the inhibition at 50 µg/mL in the experiment on Botrytis cinerea [1] worked out at 81.9%; in the experiment on Fusarium graminearum [2], 52%; in the experiment with Sclerotinia sclerotiorum [3], 79.9%.

For the compound `COc1cccc(CS(=O)(=O)c2nnc(-c3cc(OC)c(OC)c(OC)c3)o2)c1`, the inhibition at 50 µg/mL was determined as 38.1% in the experiment on Botrytis cinerea [1], 5.7% in the experiment with Fusarium graminearum [2] and 40.6% with Sclerotinia sclerotiorum [3].

As for `CCS(=O)(=O)c1nnc(-c2cc(OC)c(OC)c(OC)c2)o1`, the EC50 in the experiment on Fusarium oxysporum came to 18 µg/mL (≈ 54.8 µM); in the experiment on Rhizoctonia solani, 45.6 µg/mL (≈ 139 µM); in [4], 26.3 µg/mL (≈ 80.1 µM); in the experiment on Botrytis cinerea [5] it was 2.9 µg/mL (≈ 8.83 µM); with Sclerotinia sclerotiorum [6], 4.3 µg/mL (≈ 13.1 µM); in the experiment with Cytospora, 20.5 µg/mL (≈ 62.4 µM). Moreover, the inhibition at 50 µg/mL with Botrytis cinerea [1] and in the experiment with Sclerotinia sclerotiorum [3] was 100% each time.

For `C=CCS(=O)(=O)c1nnc(-c2cc(OC)c(OC)c(OC)c2)o1`, the inhibition at 50 µg/mL was determined as 40.9% with Botrytis cinerea [1], 26.4% in the experiment with Fusarium graminearum [2] and 40.9% in the experiment with Sclerotinia sclerotiorum [3].

Take `COc1cc(-c2nnc(S(=O)(=O)Cc3ccc([N+](=O)[O-])cc3)o2)cc(OC)c1OC`: the results for the inhibition at 50 µg/mL in the experiment on Botrytis cinerea [1], with Fusarium graminearum [2] and in the experiment with Sclerotinia sclerotiorum [3] were 76.8%, 42.1% and 62.2%, respectively.

Turning to `COc1cc(-c2nnc(S(=O)(=O)Cc3ccc(Cl)nc3)s2)cc(OC)c1OC`, the inhibition at 50 µg/mL with Botrytis cinerea [1] is 25.9%; with Fusarium graminearum [2], -1.1%; in the experiment with Sclerotinia sclerotiorum [3], 21.3%.

As to `COc1cc(-c2nnc(S(=O)(=O)Cc3ccccc3)s2)cc(OC)c1OC`, the inhibition at 50 µg/mL was 27.5% in the experiment with Botrytis cinerea [1], 8.3% in the experiment on Fusarium graminearum [2] and 22.9% in the experiment on Sclerotinia sclerotiorum [3].

As to `CCOC(=O)CS(=O)(=O)c1nnc(-c2cc(OC)c(OC)c(OC)c2)s1`, the inhibition at 50 µg/mL amounted to 49.7% in the experiment on Botrytis cinerea [1], 21.1% in the experiment on Fusarium graminearum [2] and 49.4% in the experiment with Sclerotinia sclerotiorum [3].

As to `COc1cc(-c2nnc(S(=O)(=O)Cc3cccc([N+](=O)[O-])c3)o2)cc(OC)c1OC`, the inhibition at 50 µg/mL is 40.7% with Botrytis cinerea [1], 11.8% in the experiment on Fusarium graminearum [2] and 38.3% in the experiment with Sclerotinia sclerotiorum [3].

For `COc1ccc(CS(=O)(=O)c2nnc(-c3cc(OC)c(OC)c(OC)c3)o2)cc1`, the figures for the inhibition at 50 µg/mL in the experiment on Botrytis cinerea [1], in the experiment on Fusarium graminearum [2] and with Sclerotinia sclerotiorum [3] were 58.5%, 33.9% and 58.5%, respectively.

Turning to `COc1cc(-c2nnc(S(=O)(=O)Cc3ccc(F)cc3)o2)cc(OC)c1OC`, the inhibition at 50 µg/mL in the experiment on Botrytis cinerea [1] stood at 41.6%; in the experiment on Fusarium graminearum [2], 28.1%; in the experiment with Sclerotinia sclerotiorum [3], 62.7%.

As to `COc1cc(-c2nnc(S(=O)(=O)Cc3ccccc3Cl)o2)cc(OC)c1OC`, the inhibition at 50 µg/mL with Botrytis cinerea [1] was found to be 26.1%; in the experiment with Fusarium graminearum [2] it was 11.9%; with Sclerotinia sclerotiorum [3] it was 39.6%.

Consider `COc1ccccc1CS(=O)(=O)c1nnc(-c2cc(OC)c(OC)c(OC)c2)o1`, for which the inhibition at 50 µg/mL amounted to 42.3% in the experiment on Botrytis cinerea [1], 23.7% with Fusarium graminearum [2] and 37.2% with Sclerotinia sclerotiorum [3].

For the compound `COc1cc(-c2nnc(S(=O)(=O)Cc3cccc(F)c3)o2)cc(OC)c1OC`, the inhibition at 50 µg/mL was 35.8% in the experiment on Botrytis cinerea [1], 9.3% with Fusarium graminearum [2] and 38.3% in the experiment with Sclerotinia sclerotiorum [3].

Take `COc1cc(-c2nnc(S(=O)(=O)Cc3ccccc3F)o2)cc(OC)c1OC`: the inhibition at 50 µg/mL with Botrytis cinerea [1] came out at 52.3%; in the experiment on Fusarium graminearum [2], 18.2%; in the experiment on Sclerotinia sclerotiorum [3], 33.4%.

For `COc1cc(-c2nnc(S(=O)(=O)Cc3ccc(Cl)cc3)o2)cc(OC)c1OC`, the inhibition at 50 µg/mL in the experiment on Botrytis cinerea [1] is 30.8%; with Fusarium graminearum [2], 23.3%; with Sclerotinia sclerotiorum [3] it was 35.5%.

As for `COc1cc(-c2nnc(S(=O)(=O)Cc3ccc(Cl)nc3)o2)cc(OC)c1OC`, the inhibition at 50 µg/mL was 60.3% in the experiment with Botrytis cinerea [1], 38.9% in the experiment on Fusarium graminearum [2] and 67.9% with Sclerotinia sclerotiorum [3].

Consider `COc1cc(-c2nnc(S(C)(=O)=O)o2)cc(OC)c1OC`, for which the EC50 amounted to 24.5 µg/mL (≈ 77.9 µM) in the experiment on Fusarium oxysporum; 93.3 µg/mL (≈ 297 µM) in the experiment on Rhizoctonia solani; 90.7 µg/mL (≈ 289 µM) in the experiment with Pyricularia oryzae; 28.8 µg/mL (≈ 91.6 µM) with Fusarium graminearum [7]; 21.8 µg/mL (≈ 69.4 µM) in experiment [4]; 30.8 µg/mL (≈ 98 µM) in the experiment with Pyricularia grisea. The EC50 in the experiment with Phytophthora infestans stood at 83.2 µg/mL (≈ 265 µM); with Botrytis cinerea [5], 11.7 µg/mL (≈ 37.2 µM); in the experiment with Sclerotinia sclerotiorum [6], 12.5 µg/mL (≈ 39.8 µM); with Cytospora it was 80.5 µg/mL (≈ 256 µM). Besides, the inhibition at 50 µg/mL was 100% in the experiment on Botrytis cinerea [1], 55.8% in the experiment on Fusarium graminearum [2] and 100% with Sclerotinia sclerotiorum [3].

As to `COc1cc(-c2nnc(S(C)(=O)=O)s2)cc(OC)c1OC`, the inhibition at 50 µg/mL in the experiment with Botrytis cinerea [1] was 27.1%; in the experiment on Fusarium graminearum [2], 11.6%; with Sclerotinia sclerotiorum [3], 40.7%.

Turning to `COc1cc(-c2nnc(S(=O)(=O)Cc3ccc([N+](=O)[O-])cc3)s2)cc(OC)c1OC`, the inhibition at 50 µg/mL with Botrytis cinerea [1] is 30.3%; with Fusarium graminearum [2], -1.8%; with Sclerotinia sclerotiorum [3], 20%.

With `CCCS(=O)(=O)c1nnc(-c2cc(OC)c(OC)c(OC)c2)s1`, the inhibition at 50 µg/mL came to 33.5% in the experiment with Botrytis cinerea [1], 13.5% with Fusarium graminearum [2] and 38.1% in the experiment with Sclerotinia sclerotiorum [3].

Regarding `COc1cc(-c2nnc(S(=O)(=O)Cc3ccc(Cl)cc3)s2)cc(OC)c1OC`, the values for the inhibition at 50 µg/mL in the experiment with Botrytis cinerea [1], with Fusarium graminearum [2] and with Sclerotinia sclerotiorum [3] were 20.8%, 5.5% and 20.3%, respectively.

For the compound `COc1cc(-c2nnc(S(=O)(=O)Cc3ccccc3)o2)cc(OC)c1OC`, the figures for the inhibition at 50 µg/mL in the experiment on Botrytis cinerea [1], with Fusarium graminearum [2] and in the experiment with Sclerotinia sclerotiorum [3] were 67.3%, 54.9% and 71.2%, respectively.

Turning to `Cc1cc(O)no1` [HYMEXAZOL], the EC50 came to 29.1 µg/mL (≈ 294 µM) in the experiment on Fusarium oxysporum and 52.1 µg/mL (≈ 526 µM) with Rhizoctonia solani. The inhibition at 50 µg/mL with Botrytis cinerea [1] was 75.4%; with Fusarium graminearum [2], 52.9%; in the experiment with Sclerotinia sclerotiorum [3], 77.5%.

As usually defined, the inhibition is the drop in the measured response relative to a control, in per cent. The EC50 is the concentration that produces a half-maximal response.
